# Test results: ChEMBL document CHEMBL1144620, “Synthesis and biodistribution of new radiolabeled high-affinity choline transporter inhibitors [11C]hemicholinium-3 and [18F]hemicholinium-3” (Bioorg Med Chem Lett, 2007)
# Experiments:
# [1] = system: Solar plexus; assay: Biodistribution in solar plexus of 9L-glioma bearing rat at 1 to 3 mCi, iv after 30 mins; assay type: ADME, organism-based; details: in vivo, 0.5 h
# How it was run: (§1)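 At 30 min they were decapitated under halothane anaesthesia. Tissues were excised, weighed and gamma-counted with decay correction. Values are %ID/g, averaged over three rats.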
# [2] = system: Kidney; assay: Biodistribution in kidney of 9L-glioma bearing rat at 1 to 3 mCi, iv after 5 mins; assay type: ADME, organism-based; details: in vivo
# How it was run: (§2)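 9L-glioma rats (200–300 g) given 1–3 mCi of [¹¹C]- or [¹⁸F]-labelled tracer iv by tail vein while consciously restrained. At 5 or 20 min they were decapitated under halothane anaesthesia. Tissues were excised and weighed, and decay-corrected radioactivity was counted by gamma counter. Values are %ID/g, averaged over three rats per time point.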
# [3] = Ratio of biodistribution in tumor to muscle of 9L-glioma bearing rat at 1 to 3 mCi, iv after 30 mins; assay type: ADME, organism-based; details: in vivo, 0.5 h
# [4] = system: Brain; assay: Biodistribution in brain of 9L-glioma bearing rat at 1 to 3 mCi, iv after 5 mins; assay type: ADME, organism-based; details: in vivo; how it was run: as §2
# [5] = system: Lung; assay: Biodistribution in lung of 9L-glioma bearing rat at 1 to 3 mCi, iv after 5 mins; assay type: ADME, organism-based; details: in vivo; how it was run: as §2
# [6] = Ratio of biodistribution in tumor to blood of 9L-glioma bearing rat at 1 to 3 mCi, iv after 30 mins; assay type: ADME, organism-based; details: tumour, 0.5 h
# [7] = system: Liver; assay: Biodistribution in liver of 9L-glioma bearing rat at 1 to 3 mCi, iv after 30 mins; assay type: ADME, organism-based; details: in vivo, 0.5 h; how it was run: as §1
# [8] = system: Plasma; assay: Biodistribution in plasma of 9L-glioma bearing rat at 1 to 3 mCi, iv after 5 mins; assay type: ADME, organism-based; details: in vivo; how it was run: as §2
# [9] = Biodistribution in A-V-node of 9L-glioma bearing rat at 1 to 3 mCi, iv after 30 mins; assay type: ADME, organism-based; details: in vivo, 0.5 h; how it was run: as §1
# [10] = Biodistribution in R-Atrium of 9L-glioma bearing rat at 1 to 3 mCi, iv after 30 mins; assay type: ADME, organism-based, Right cardiac atrium; details: in vivo, 0.5 h; how it was run: as §1
# [11] = Biodistribution in R-Atrium of 9L-glioma bearing rat at 1 to 3 mCi, iv after 5 mins; assay type: ADME, organism-based, Right cardiac atrium; details: in vivo; how it was run: as §2
# [12] = Biodistribution in L-Atrium of 9L-glioma bearing rat at 1 to 3 mCi, iv after 30 mins; assay type: ADME, organism-based, Left cardiac atrium; details: in vivo, 0.5 h; how it was run: as §1
# [13] = system: Lung; assay: Biodistribution in lung of 9L-glioma bearing rat at 1 to 3 mCi, iv after 30 mins; assay type: ADME, organism-based; details: in vivo, 0.5 h; how it was run: as §1
# [14] = system: Kidney; assay: Biodistribution in kidney of 9L-glioma bearing rat at 1 to 3 mCi, iv after 30 mins; assay type: ADME, organism-based; details: in vivo, 0.5 h; how it was run: as §1
# [15] = system: Septum; assay: Biodistribution in septum of 9L-glioma bearing rat at 1 to 3 mCi, iv after 30 mins; assay type: ADME, organism-based; details: in vivo, 0.5 h; how it was run: as §1
# [16] = system: Liver; assay: Biodistribution in liver of 9L-glioma bearing rat at 1 to 3 mCi, iv after 5 mins; assay type: ADME, organism-based; details: in vivo; how it was run: as §2
# [17] = system: Blood; assay: Biodistribution in blood of 9L-glioma bearing rat at 1 to 3 mCi, iv after 5 mins; assay type: ADME, organism-based; details: in vivo; how it was run: as §2
# [18] = Biodistribution in R-ventricle of 9L-glioma bearing rat at 1 to 3 mCi, iv after 5 mins; assay type: ADME, organism-based, Heart right ventricle; details: in vivo; how it was run: as §2
# [19] = system: 9L; assay: Biodistribution in tumor of 9L-glioma bearing rat at 1 to 3 mCi, iv after 5 mins; assay type: ADME, organism-based; details: in vivo; how it was run: as §2
# [20] = Biodistribution in urine of 9L-glioma bearing rat at 1 to 3 mCi, iv after 5 mins; assay type: ADME, organism-based; details: in vivo
# How it was run: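 In 9L-glioma rats injected iv (tail vein, conscious restraint) with 1–3 mCi of radiotracer, urine was drawn by syringe from the bladder at 5 or 20 min. Animals were killed by decapitation under halothane. Decay-corrected radioactivity was gamma-counted and expressed as percent of injected dose (%ID), averaged over three rats.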
# [21] = Biodistribution in skeletal muscle of 9L-glioma bearing rat at 1 to 3 mCi, iv after 5 mins; assay type: ADME, organism-based, Muscle tissue; details: in vivo; how it was run: as §2
# [22] = system: Plasma; assay: Biodistribution in plasma of 9L-glioma bearing rat at 1 to 3 mCi, iv after 30 mins; assay type: ADME, organism-based; details: in vivo, 0.5 h; how it was run: as §1
# [23] = system: Brain; assay: Biodistribution in brain of 9L-glioma bearing rat at 1 to 3 mCi, iv after 30 mins; assay type: ADME, organism-based; details: in vivo, 0.5 h; how it was run: as §1
# [24] = system: 9L; assay: Biodistribution in tumor of 9L-glioma bearing rat at 1 to 3 mCi, iv after 30 mins; assay type: ADME, organism-based; details: in vivo, 0.5 h; how it was run: as §1
# [25] = system: Solar plexus; assay: Biodistribution in solar plexus of 9L-glioma bearing rat at 1 to 3 mCi, iv after 5 mins; assay type: ADME, organism-based; details: in vivo; how it was run: as §2
# [26] = system: Septum; assay: Biodistribution in septum of 9L-glioma bearing rat at 1 to 3mCi, iv after 5 mins; assay type: ADME, organism-based; details: in vivo; how it was run: as §2
# [27] = Biodistribution in R-ventricle of 9L-glioma bearing rat at 1 to 3 mCi, iv after 30 mins; assay type: ADME, organism-based, Heart right ventricle; details: in vivo, 0.5 h; how it was run: as §1
# [28] = Biodistribution in L-ventricle of 9L-glioma bearing rat at 1 to 3mCi, iv after 5 mins; assay type: ADME, organism-based, Heart left ventricle; details: in vivo; how it was run: as §2
# [29] = Biodistribution in L-Atrium of 9L-glioma bearing rat at 1 to 3 mCi, iv after 5 mins; assay type: ADME, organism-based; details: in vivo; how it was run: as §2
# [30] = Biodistribution in A-V-node of 9L-glioma bearing rat at 1 to 3 mCi, iv after 5 mins; assay type: ADME, organism-based; details: in vivo; how it was run: as §2
# [31] = Biodistribution in skeletal muscle of 9L-glioma bearing rat at 1 to 3 mCi, iv after 30 mins; assay type: ADME, organism-based, Muscle tissue; details: in vivo, 0.5 h; how it was run: as §1
# [32] = Biodistribution in urine of 9L-glioma bearing rat at 1 to 3 mCi, iv after 30 mins; assay type: ADME, organism-based; details: in vivo, 0.5 h
# How it was run: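 At 30 min, urine was drawn from the bladder by syringe after decapitation under halothane. Radioactivity was gamma-counted with decay correction and expressed as % of injected dose. Mean of three rats.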
# [33] = system: Blood; assay: Biodistribution in blood of 9L-glioma bearing rat at 1 to 3 mCi, iv after 30 mins; assay type: ADME, organism-based; details: in vivo, 0.5 h
# How it was run: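 Blood was weighed and gamma-counted with decay correction, and results are expressed as %ID/g. Total blood activity assumed a blood mass of 7% of body mass. n = 3, mean.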
# [34] = Biodistribution in L-ventricle of 9L-glioma bearing rat at 1 to 3 mCi, iv after 30 mins; assay type: ADME, organism-based, Heart left ventricle; details: in vivo, 0.5 h; how it was run: as §1
compound,measurement,setting,value
C[N+]1(C)CCOC(O)(c2ccc(-c3ccc(C4(O)C[N+](C)(C[18F])CCO4)cc3)cc2)C1.O=S(=O)([O-])C(F)(F)F.[I-] (centres undefined),Drug uptake,[1],1.009 % ID/g
same,Drug uptake,[2],8.676 % ID/g
same,Ratio,[3],3.024
same,Drug uptake,[4],0.042 % ID/g
same,Drug uptake,[5],0.944 % ID/g
same,Ratio,[6],0.978
same,Drug uptake,[7],1.536 % ID/g
same,Drug uptake,[8],3.732 % ID/g
same,Drug uptake,[9],0.6 % ID/g
same,Drug uptake,[10],0.999 % ID/g
same,Drug uptake,[11],2.023 % ID/g
same,Drug uptake,[12],0.767 % ID/g
same,Drug uptake,[13],0.533 % ID/g
same,Drug uptake,[14],5.935 % ID/g
same,Drug uptake,[15],0.262 % ID/g
same,Drug uptake,[16],1.228 % ID/g
same,Drug uptake,[17],1.467 % ID/g
same,Drug uptake,[18],0.734 % ID/g
same,Drug uptake,[19],0.952 % ID/g
same,Drug uptake,[20],10.2 % dose
same,Drug uptake,[21],0.194 % ID/g
same,Drug uptake,[22],1.272 % ID/g
same,Drug uptake,[23],0.03 % ID/g
same,Drug uptake,[24],0.359 % ID/g
same,Drug uptake,[25],1.186 % ID/g
same,Drug uptake,[26],0.53 % ID/g
same,Drug uptake,[27],0.243 % ID/g
same,Drug uptake,[28],0.438 % ID/g
same,Drug uptake,[29],0.824 % ID/g
same,Drug uptake,[30],5.607 % ID/g
same,Drug uptake,[31],0.123 % ID/g
same,Drug uptake,[32],27.6 % dose
same,Drug uptake,[33],0.378 % ID/g
same,Drug uptake,[34],0.253 % ID/g
